# Measured values of several laboratories.
# Each line is one published result; the experiments were not run side by side.
# CYP3A7: Cytochrome P450 3A7 (CYP3A7, Homo sapiens, UniProt P24462)
SMILES,target or system,test,test system,setting,endpoint,result
O=[N+]([O-])c1cccc(/C=N/c2c(-c3ccccc3)nc3ccc(Cl)cn23)c1,MT4,"cell growth or viability, MTT",,5 days,CC50,82.1 µg/mL
C=C[C@@H]1C[C@]1(NC(=O)[C@@H]1C[C@@H](Oc2ncc(OC)c3ccc(Cl)cc23)CN1C(=O)[C@@H](NC(=O)OC(C)(C)C)C(C)(C)C)C(=O)NS(=O)(=O)C1CC1,CYP3A7,"enzyme activity, inhibitor, fluorescence",,"20 µM, 10 min, pH 7.4",inhibition,≥ 50%
N#C[C@@]12C[C@@H]1[C@@H](n1cnc3c(N[C@@H](C4CCC4)C4CC4)nc(I)nc31)[C@H](O)[C@@H]2O,,metabolic stability,"mouse, liver microsomes",1 h,compound remaining,72.6%
Cc1ccnc2c1NC(=O)c1cccnc1N2C1CC1,MT4,"cell growth or viability, MTT",,5 days,CC50,> 4 µg/mL
CC(C)(C)OC(=O)N[C@H]1CCCCC/C=C\[C@@H]2C[C@@]2(C(=O)NS(=O)(=O)C2CC2)NC(=O)[C@@H]2C[C@@H](OC(=O)N3Cc4cccc(F)c4C3)CN2C1=O,CYP3A7,"enzyme activity, inhibitor, fluorescence",,"20 µM, 10 min, pH 7.4",inhibition,≥ 50%
Cc1ccc(Cn2cc(C(=O)NN)c(=O)c3cc(Oc4ccccc4)ccc32)cc1,,metabolic stability,"male CD-1 mouse, liver microsomes","1 µM, 30 min",compound remaining,96%
N#Cc1cnn2c(NC3CC3)cc(Nc3ccc(N4CCC[C@H](N)C4)c(-n4cnnc4)c3)nc12,,metabolic stability,"male CD-1 mouse, liver microsomes","5 µM, 30 min, pH 7.4",compound remaining,98%
COC(=O)N[C@H](C(=O)N1CC2(CC2)C[C@H]1c1ncc(-c2ccc3c(c2)C(F)(F)c2cc(-c4ccc5nc([C@@H]6[C@H]7CC[C@H](C7)N6C(=O)[C@@H](NC(=O)OC)C(C)C)[nH]c5c4)ccc2-3)[nH]1)C(C)C,CYP3A7,"enzyme activity, inhibitor, fluorescence",,"20 µM, 10 min, pH 7.4",inhibition,≥ 50%
N#Cc1cnn2c(Nc3cn(CCN4CCCC4)cn3)cc(Nc3cccc(-n4cnnc4)c3)nc12,,metabolic stability,"male CD-1 mouse, liver microsomes","5 µM, 30 min, pH 7.4",compound remaining,67%
Oc1ccccc1/C=N/c1c(-c2ccccc2)nc2ccc(Cl)cn12,MT4,"cell growth or viability, MTT",,5 days,CC50,17.9 µg/mL
N#Cc1cnn2c(Nc3cn(CCN4CCOCC4)cn3)cc(Nc3cccc(-n4cnnc4)c3)nc12,,metabolic stability,"male CD-1 mouse, liver microsomes","5 µM, 30 min, pH 7.4",compound remaining,81%
COc1ccc2c(O[C@@H]3C[C@H]4C(=O)N[C@]5(C(=O)NS(=O)(=O)C6CC6)C[C@H]5/C=C\CCCCN(C)C(=O)[C@@H]4C3)cc(-c3nc(C(C)C)cs3)nc2c1C,CYP3A7,"enzyme activity, inhibitor, fluorescence",,"20 µM, 10 min, pH 7.4",inhibition,≥ 50%
